Reference: ChEMBL document CHEMBL2177002, “Antifungal spectrum, in vivo efficacy, and structure-activity relationship of ilicicolin h” (ACS Med Chem Lett, 2012)
≈ marks a conversion by molar mass, not a printed value. Calls of active or inactive are those of the source. The calls are words filed in the database; no cut-off is given here.

Experiments:
[1] = Oral bioavailability in mouse; type: ADME, organism-based; conditions: in vivo
[2] = Half life in mouse; type: ADME, organism-based; conditions: in vivo
[3] = Inhibition of rat liver NADH:cytochrome c oxidoreductase
[4] = Inhibition of Candida albicans MY 1055 NADH:cytochrome c oxidoreductase; conditions: read-out: IC50
[5] = tested on: Candida albicans; test: Ratio of MIC for Candida albicans 13 harboring cytochrome b G37C mutant to MIC for wild type Candida albicans; type: functional
[6] = tested on: Candida albicans; test: Ratio of MIC for Candida albicans 1 harboring cytochrome b G37C mutant to MIC for wild type Candida albicans; type: functional
[7] = tested on: Candida albicans; test: Ratio of MIC for Candida albicans 14 harboring cytochrome b G37S mutant to MIC for wild type Candida albicans; type: functional
[8] = tested on: Candida albicans; test: Ratio of MIC for Candida albicans 6 harboring cytochrome b G37S mutant to MIC for wild type Candida albicans; type: functional
[9] = tested on: Candida albicans; test: Ratio of MIC for Candida albicans 15 harboring cytochrome b G37S mutant to MIC for wild type Candida albicans; type: functional
[10] = tested on: Candida albicans; test: Ratio of MIC for Candida albicans 10 harboring cytochrome b S20I mutant to MIC for wild type Candida albicans; type: functional
[11] = tested on: Candida albicans; test: Ratio of MIC for Candida albicans 9 harboring cytochrome b G37D mutant to MIC for wild type Candida albicans; type: functional
[12] = Inhibition of Saccharomyces cerevisiae MY 2141 electron transport protein complex 1/3 using ethanol as substrate assessed as decrease in oxygen consumption measured for 3 mins
[13] = tested on: Saccharomyces cerevisiae; test: Antifungal activity against Saccharomyces cerevisiae MY 2141 assessed as inhibition of whole cell oxygen consumption at 0.003 ug/mL after 15 mins; type: functional; conditions: MY 2141, 0.25 h
[14] = tested on: Candida albicans; test: Antifungal activity against Candida albicans MY 1055 in glycerol-based medium after 24 hrs by NCCLS broth microdilution method; type: functional; conditions: MY 1055, 24 h
[15] = tested on: Nakaseomyces glabratus; test: Antifungal activity against Candida glabrata MY 1381 after 24 hrs by NCCLS broth microdilution method; type: functional; conditions: MY 1381, 24 h
[16] = tested on: Candida albicans; test: Antifungal activity against Candida albicans SC 53124 after 24 hrs by NCCLS broth microdilution method; type: functional; conditions: SC 53124, 24 h
[17] = tested on: Candida tropicalis; test: Antifungal activity against Candida tropicalis MY 1012 after 40 hrs by NCCLS broth microdilution method; type: functional; conditions: MY 1012, 40 h
[18] = tested on: Cryptococcus neoformans; test: Antifungal activity against Cryptococcus neoformans H 99 after 40 hrs by NCCLS broth microdilution method; type: functional; conditions: H 99, 40 h
[19] = tested on: Candida albicans; test: Antifungal activity against Candida albicans MY 1055 infected in DBA/2 mouse assessed as reduction in kidney fungal burden administered as ip tid; type: functional; conditions: MY 1055, Kidney
[20] = tested on: Candida albicans; test: Antifungal activity against Candida albicans MY 1055 infected in DBA/2 mouse assessed as reduction in kidney fungal burden at 25 to 50 mg/kg, iv tid after 24 hrs; type: functional, organism-based
How it was run: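 Abbreviated 24 h version of the disseminated C. albicans kidney-burden model in mice. Dosing intravenous, thrice daily, at total doses of 50 or 25 mg/kg/day. Kidney burden compared with controls by Excel t test (p < 0.05). ED90 expressed as mg/kg/day.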

[21] = tested on: Cryptococcus neoformans; test: Antifungal activity against Cryptococcus neoformans MY 2061 infected in DBA/2 mouse assessed as reduction in spleen fungal burden at 50 mg/kg, po bid; type: functional, organism-based; design: dose 50 mg/kg
How it was run: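 Mice with disseminated C. neoformans MY2061 infection (8 × 10⁵ cfu/mouse). Dosed twice daily at 100 or 50 mg/kg, oral or intraperitoneal, in 5% aqueous DMSO. Spleen burden measured as log cfu/g of spleen and compared by Excel t test (p < 0.05).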

[22] = tested on: Saccharomyces cerevisiae; test: Antifungal activity against Saccharomyces cerevisiae MY 2141 in glucose-based medium after 24 hrs by NCCLS broth microdilution method; type: functional; conditions: MY 2141, 24 h

In the case of `C/C=C/[C@@H]1[C@H]2C[C@@H](C)CC[C@@H]2C(C)=C[C@H]1C(=O)c1c(O)c(-c2ccc(O)cc2)c[nH]c1=O` [ILICICOLIN H], the bioavailability [1] is reported as 72%, the half-life [2] is reported as 2.5 h and the IC50 [3] is reported as 1.5 µg/mL (≈ 3.46 µM). The IC50 [4] was 1.85 nM, the Ratio [5] was 250 and the Ratio [6] was 250. The Ratio [7] was 250, the Ratio [8] was 250 and the Ratio [9] was 250. For the same compound, the Ratio [10] was 250, the Ratio [11] was 250 and the IC50 [12] was 0.008 µg/mL (≈ 0.0185 µM). It also gave an inhibition at 0.003 µg/mL [13] of 100%, an MIC [14] of 0.025 µg/mL (≈ 0.0577 µM) and an MIC [15] of 0.01 µg/mL (≈ 0.0231 µM). For the same compound, the MIC [16] was 0.01 µg/mL (≈ 0.0231 µM), the MIC [17] was 0.01 µg/mL (≈ 0.0231 µM) and the MIC [18] was 0.1 µg/mL (≈ 0.231 µM). For the same compound, the ED90 [19] was 0.01 mg/kg, the Activity [20] was “Active” and the Activity [21] was “Active”. It also gave an MIC [22] of over 50 µg/mL.
